From ChEMBL document CHEMBL4411319, “Discovery of Macrocyclic Inhibitors of Apurinic/Apyrimidinic Endonuclease 1” (J Med Chem, 2019)
pEC50, pIC50: −log10 of the molar value.

Tests used:
[1] = biological target: T1, DNA repair nuclease/redox regulator APEX1 (Homo sapiens, UniProt P27695); test: Inhibition of full length human APE1 assessed as reduction in endonuclease activity by measuring DNA cleavage of abasic sites using 6-FAM labelled two annealed oligonucleotides as AP site mimic substrate by fluorescence-based assay
Method in brief: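 Purified full-length APE1 (0.25-1.25 nM) added at once to 50 nM annealed duplex: 5'-6-FAM-labelled AP-site-mimic strand paired with a quencher-labelled strand. Buffer 50 mM Tris, 1 mM MgCl2, 50 mM NaCl, pH 7.5. Compound in triplicate, 10-point 1:2 dilution from 100 μM. Fluorescence from cleavage read kinetically at five 1-min intervals. Reaction rate compared with DMSO vehicle.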

[2] = Cytotoxicity against human Pa02C cells after 48 hrs by Alamar Blue-based assay; format: functional, cell-based
Method in brief: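 Patient-derived pancreatic Pa02c cells, low passage, kept in DMEM with 10% FBS. Plated at 2000 cells/well on poly-D-lysine-coated plates and grown overnight at 37 °C, 5% CO2. Dosed in 5% FBS DMEM from 100 μM, 1:2 serial dilution, 5 points, with DMSO vehicle and drug-background wells. Grown 48 h, then fresh medium with 10% Alamar Blue for 4 h and fluorescence read. Background subtracted, normalized to media alone, mean with standard error.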

[3] = biological target: T1, DNA repair nuclease/redox regulator APEX1; test: Inhibition of APE1 in human ST8814 cells assessed as effect on MMS-induced DNA damage by measuring tail DNA level at 100 uM after 1 hr in presence of MMS by comet assay; format: cell-based; set-up: scale not given: the % may be the effect or the level left
Method in brief: (§1)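 Malignant peripheral nerve sheath tumor ST8814 cells seeded at 130,000/well in DMEM + 10% FBS and grown overnight. Treated 1 h at 37 °C in Opti-MEM with compound (100 μM or EC30) alone or with 1.0 mM MMS. Trypsinized, then alkaline comet assay: lysis 60 min, unwinding at pH 13 for 20 min, electrophoresis at 1 V/cm for 30 min, SYBR Gold stain. Percent tail DNA averaged over 20 comets; two independent experiments.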

[4] = Induction of DNA damage in human ST8814 cells measuring tail DNA level at 100 uM after 1 hr in presence of MMS by comet assay (reference value: 16%); format: functional; method in brief: as §1

T1 sequence (P27695 whole entry): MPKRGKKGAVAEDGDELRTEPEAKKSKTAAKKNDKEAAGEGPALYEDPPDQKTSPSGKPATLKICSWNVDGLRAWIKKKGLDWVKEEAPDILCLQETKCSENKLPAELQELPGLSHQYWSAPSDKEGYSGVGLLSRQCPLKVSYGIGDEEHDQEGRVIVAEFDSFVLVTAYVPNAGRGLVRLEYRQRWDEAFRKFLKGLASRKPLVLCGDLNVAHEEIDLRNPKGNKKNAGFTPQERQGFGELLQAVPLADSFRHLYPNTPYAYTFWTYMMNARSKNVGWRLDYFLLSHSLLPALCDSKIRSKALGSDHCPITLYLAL

| SMILES | pIC50 [1] | pEC50 [2] | Activity [3] | Activity [4] | inhibition [1] |
| --- | --- | --- | --- | --- | --- |
| Cc1ccc(S(=O)(=O)n2cccc2[C@@H]2NC(=O)[C@H](Cc3c[nH]c4ccccc34)NC(=O)C[C@@H](c3ccc(F)cc3)NC(=O)C/C=C/[C@@H]2C)cc1 | 5.24 | < 4.00 |  |  |  |
| Cc1ccc(S(=O)(=O)n2cccc2[C@@H]2NC(=O)[C@H](Cc3c[nH]c4ccccc34)NC(=O)CCNC(=O)C/C=C/[C@@H]2C)cc1 | 4.48 | 4.23 | 96% | 12% |  |
| Cc1ccc(S(=O)(=O)n2cccc2[C@@H]2NC(=O)[C@H](Cc3c[nH]c4ccccc34)NC(=O)CCCNC(=O)C/C=C/[C@@H]2C)cc1 | 4.53 | 4.46 |  |  |  |
| Cc1ccc(S(=O)(=O)n2cccc2[C@@H]2NC(=O)[C@H](Cc3c[nH]c4ccccc34)NC(=O)C[C@@H](CCc3ccccc3)NC(=O)C/C=C/[C@@H]2C)cc1 | 5.57 | < 4.00 | 54% | 12% |  |
| Cc1ccc(S(=O)(=O)n2cccc2[C@@H]2NC(=O)[C@H](Cc3c[nH]c4ccccc34)NC(=O)C[C@@H](c3ccc(Cl)cc3)NC(=O)C/C=C/[C@@H]2C)cc1 | 4.92 | < 4.00 |  |  |  |
| C[C@H]1/C=C/CC(=O)N[C@H](c2ccc(F)cc2)CC(=O)N[C@@H](Cc2c[nH]c3ccccc23)C(=O)N[C@H]1c1ccccc1 | 4.26 | 4.44 |  |  |  |
| Cc1ccc(S(=O)(=O)n2cccc2[C@@H]2NC(=O)[C@H](Cc3c[nH]c4ccccc34)NC(=O)CCCCOC(=O)C/C=C/[C@@H]2C)cc1 | 5.03 | < 4.00 | 27% | 26% |  |
| Cc1ccc([C@@H]2CC(=O)N[C@@H](Cc3c[nH]c4ccccc34)C(=O)N[C@@H](c3cccn3S(=O)(=O)c3ccc(C)cc3)[C@@H](C)/C=C/CC(=O)N2)cc1 | 5.60 | < 4.00 | 40% | 20% |  |
| Cc1ccc(S(=O)(=O)n2cccc2[C@@H]2NC(=O)[C@H](Cc3c[nH]c4ccccc34)NC(=O)CCCCNC(=O)C/C=C/[C@@H]2C)cc1 | < 4.30 | < 4.00 |  |  |  |
| Cc1ccc(S(=O)(=O)n2cccc2[C@@H]2NC(=O)[C@H](Cc3c[nH]c4ccccc34)NC(=O)C[C@@H](Cc3ccc(Cl)cc3)NC(=O)C/C=C/[C@@H]2C)cc1 | 5.72 | < 4.00 |  |  |  |
| Cc1ccc(S(=O)(=O)n2cccc2[C@@H]2NC(=O)[C@H](Cc3c[nH]c4ccccc34)NC(=O)C(Oc3ccccc3)CCOC(=O)C/C=C/[C@@H]2C)cc1 (stereo partly specified) |  |  |  |  | Dose-dependent effect |
| C[C@H]1/C=C/CC(=O)N[C@H](c2ccc(Cl)cc2)CC(=O)N[C@@H](Cc2c[nH]c3ccccc23)C(=O)N[C@H]1c1ccccc1 | < 4.00 | 4.66 |  |  |  |
| Cc1ccc(S(=O)(=O)n2cccc2[C@@H]2NC(=O)[C@H](Cc3c[nH]c4ccccc34)NC(=O)C[C@H](CCc3ccccc3)NC(=O)C/C=C/[C@@H]2C)cc1 | 5.59 | < 4.00 |  |  |  |
| Cc1ccc(S(=O)(=O)n2cccc2[C@@H]2NC(=O)[C@H](Cc3c[nH]c4ccccc34)NC(=O)C(Oc3ccc(C(F)(F)F)cc3)CCOC(=O)C/C=C/[C@@H]2C)cc1 (stereo partly specified) | 5.60 |  |  |  | Dose-dependent effect |
| C[C@H]1/C=C/CC(=O)N[C@H](c2ccc(C(F)(F)F)cc2)CC(=O)N[C@@H](Cc2c[nH]c3ccccc23)C(=O)N[C@H]1c1ccccc1 | 4.58 | 4.23 | 67% | 12% |  |
| C[C@H]1/C=C/CC(=O)OCCCC(=O)N[C@@H](Cc2c[nH]c3ccccc23)C(=O)N[C@H]1c1ccccc1 | < 4.00 | < 4.00 |  |  |  |
| Cc1ccc(S(=O)(=O)n2cccc2[C@@H]2NC(=O)[C@H](Cc3c[nH]c4ccccc34)NC(=O)CCCOC(=O)C/C=C/[C@@H]2C)cc1 | 4.97 | < 4.00 |  |  |  |
| C[C@H]1/C=C/CC(=O)OCCC(Oc2ccc3c(c2)OCO3)C(=O)N[C@@H](Cc2c[nH]c3ccccc23)C(=O)N[C@H]1c1ccccc1 (stereo partly specified) | 5.74 |  |  |  | Dose-dependent effect |
| Cc1ccc(S(=O)(=O)n2cccc2[C@@H]2NC(=O)[C@H](Cc3c[nH]c4ccccc34)NC(=O)C[C@@H](c3cccc(C(F)(F)F)c3)NC(=O)C/C=C/[C@@H]2C)cc1 | 4.28 | 5.17 |  |  |  |
| C[C@H]1/C=C/CC(=O)OCCCCC(=O)N[C@@H](Cc2c[nH]c3ccccc23)C(=O)N[C@H]1c1ccccc1 | 4.20 | < 4.30 |  |  |  |
| CC(=O)Nc1sc2c(c1-c1nc3ccccc3s1)CCN(C(C)C)C2 |  |  | 34% | 17% |  |
| Cc1ccc(S(=O)(=O)n2cccc2[C@@H]2NC(=O)[C@H](Cc3c[nH]c4ccccc34)NC(=O)C[C@@H](c3ccc(C(F)(F)F)cc3)NC(=O)C/C=C/[C@@H]2C)cc1 | 5.89 | < 4.00 | 95% | 18% |  |
| Cc1ccc(S(=O)(=O)n2cccc2[C@@H]2NC(=O)[C@H](Cc3c[nH]c4ccccc34)NC(=O)C(c3ccccc3)CCOC(=O)C/C=C/[C@@H]2C)cc1 (stereo partly specified) |  |  |  |  | Dose-dependent effect |
